Reference: ChEMBL document CHEMBL5108036, “A concise SAR-analysis of antimicrobial cationic amphipathic barbiturates for an improved activity-toxicity profile” (Eur J Med Chem, 2022)

Columns and labels:
Bacillus subtilis = assay: Antibacterial activity against Bacillus subtilis 168 incubated for 48 hrs and measured by broth microdilution assay; type: functional
Summary of the method: (§1)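 MICs in µg/mL were measured against the reference strains S. aureus ATCC 9144, B. subtilis 168, E. coli ATCC 25922 and P. aeruginosa ATCC 27853. Compounds were tested as di-TFA salts.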

Escherichia coli = assay: Antibacterial activity against Escherichia coli ATCC 25922 incubated for 48 hrs and measured by broth microdilution assay; type: functional; summary of the method: as §1
[1] = Hemolytic activity in human RBC measured after 1 hr by microplate reader method; type: toxicity, cell-based, Erythrocyte; conditions: human, human red blood cells (erythrocytes)
Summary of the method: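 Human red blood cell lysis was used as the cytotoxicity read-out, expressed as EC50 in µg/mL. The highest concentration tested was 500 µM. Compounds were tested as di-TFA salts.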

Staphylococcus aureus = assay: Antibacterial activity against Staphylococcus aureus ATCC 9144 incubated for 48 hrs and measured by broth microdilution assay; type: functional; summary of the method: as §1
Pseudomonas aeruginosa = assay: Antibacterial activity against Pseudomonas aeruginosa ATCC 27853 incubated for 48 hrs and measured by broth microdilution assay; type: functional; summary of the method: as §1

`CNCCCCN1C(=O)N(CCCCNC)C(=O)C(Cc2cc(Br)cc(Br)c2)(Cc2cc(Br)cc(Br)c2)C1=O.O=C(O)C(F)(F)F.O=C(O)C(F)(F)F` showed an MIC (Bacillus subtilis) of 4 µg/mL, an MIC (Escherichia coli) of 8 µg/mL and an EC50 at 1 h [1] of 73 µg/mL. For the same molecule, the MIC (Staphylococcus aureus) was 8 µg/mL and the MIC (Pseudomonas aeruginosa) was 16 µg/mL.

Molecule `CCCCCCC1(Cc2cc(Br)cc(Br)c2)C(=O)N(CCCCNC(=N)N)C(=O)N(CCCCNC(=N)N)C1=O.O=C(O)C(F)(F)F.O=C(O)C(F)(F)F` (configuration not stated) has an MIC (Bacillus subtilis) of 4 µg/mL, an MIC (Escherichia coli) of 4 µg/mL and an EC50 at 1 h [1] of 58 µg/mL. The MIC (Staphylococcus aureus) was 2 µg/mL and the MIC (Pseudomonas aeruginosa) was 8 µg/mL.

For `NCCCCCCN1C(=O)N(CCCCCCN)C(=O)C(Cc2cc(Br)cc(Br)c2)(Cc2cc(Br)cc(Br)c2)C1=O.O=C(O)C(F)(F)F.O=C(O)C(F)(F)F`, the MIC (Bacillus subtilis) was 4 µg/mL, the MIC (Escherichia coli) was 4 µg/mL and the EC50 at 1 h [1] was 30 µg/mL. The MIC (Staphylococcus aureus) was 4 µg/mL and the MIC (Pseudomonas aeruginosa) was 16 µg/mL.

For `NCCCCN1C(=O)N(CCCCN)C(=O)C(Cc2cc(Br)cc(Br)c2)(C2CCCC2)C1=O.O=C(O)C(F)(F)F.O=C(O)C(F)(F)F`, the MIC (Bacillus subtilis) was 8 µg/mL, the MIC (Escherichia coli) was 64 µg/mL and the EC50 at 1 h [1] was > 407 µg/mL. It also gave an MIC (Staphylococcus aureus) of 16 µg/mL and an MIC (Pseudomonas aeruginosa) of 64 µg/mL.

`NCCCCN1C(=O)N(CCCCN)C(=O)C(Cc2cc(Br)cc(Br)c2)(Cc2cc(C(F)(F)F)cc(C(F)(F)F)c2)C1=O.O=C(O)C(F)(F)F.O=C(O)C(F)(F)F` showed an MIC (Bacillus subtilis) of 2 µg/mL, an MIC (Escherichia coli) of 8 µg/mL and an EC50 at 1 h [1] of 93 µg/mL. It also gave an MIC (Staphylococcus aureus) of 8 µg/mL and an MIC (Pseudomonas aeruginosa) of 8 µg/mL.

Molecule `N[C@H]1CC[C@@H](N2C(=O)N([C@H]3CC[C@@H](N)CC3)C(=O)C(Cc3cc(Br)cc(Br)c3)(Cc3cc(Br)cc(Br)c3)C2=O)CC1.O=C(O)C(F)(F)F.O=C(O)C(F)(F)F` has an MIC (Bacillus subtilis) of 4 µg/mL, an MIC (Escherichia coli) of 4 µg/mL and an EC50 at 1 h [1] of 15 µg/mL. For the same molecule, the MIC (Staphylococcus aureus) was 4 µg/mL and the MIC (Pseudomonas aeruginosa) was 8 µg/mL.

For `N=C(N)NCCCCN1C(=O)N(CCCCNC(=N)N)C(=O)C(Cc2cc(Br)c(Br)cc2Br)(Cc2cc(Br)c(Br)cc2Br)C1=O.O=C(O)C(F)(F)F.O=C(O)C(F)(F)F`, the MIC (Bacillus subtilis) was 4 µg/mL, the MIC (Escherichia coli) was 4 µg/mL and the EC50 at 1 h [1] was 32 µg/mL. It also gave an MIC (Staphylococcus aureus) of 4 µg/mL and an MIC (Pseudomonas aeruginosa) of 8 µg/mL.

`CCCCCCC1(Cc2cc(Br)cc(Br)c2)C(=O)N(CCCCN)C(=O)N(CCCCN)C1=O.O=C(O)C(F)(F)F.O=C(O)C(F)(F)F` gave an MIC (Bacillus subtilis) of 4 µg/mL, an MIC (Escherichia coli) of 16 µg/mL and an EC50 at 1 h [1] of 144 µg/mL. It also gave an MIC (Staphylococcus aureus) of 4 µg/mL and an MIC (Pseudomonas aeruginosa) of 16 µg/mL.

For `N=C(N)NCCCCCN1C(=O)N(CCCCCNC(=N)N)C(=O)C(Cc2cc(Br)cc(Br)c2)(Cc2cc(Br)cc(Br)c2)C1=O.O=C(O)C(F)(F)F.O=C(O)C(F)(F)F`, the MIC (Bacillus subtilis) was 4 µg/mL, the MIC (Escherichia coli) was 4 µg/mL and the EC50 at 1 h [1] was 29 µg/mL. It also gave an MIC (Staphylococcus aureus) of 4 µg/mL and an MIC (Pseudomonas aeruginosa) of 8 µg/mL.

In the case of `O=C(O)c1cn(C2CC2)c2cc(N3CCNCC3)c(F)cc2c1=O` [CIPROFLOXACIN], the MIC (Bacillus subtilis) is reported as < 0.03 µg/mL and the MIC (Escherichia coli) is reported as < 0.03 µg/mL.

With `NCCCCN1C(=O)N(CCCCN)C(=O)C(Cc2ccc3cc(Br)ccc3n2)(Cc2ccc3cc(Br)ccc3n2)C1=O.O=C(O)C(F)(F)F.O=C(O)C(F)(F)F` the MIC (Bacillus subtilis) was 4 µg/mL, the MIC (Escherichia coli) was 256 µg/mL and the EC50 at 1 h [1] was > 469 µg/mL. It also gave an MIC (Staphylococcus aureus) of 16 µg/mL and an MIC (Pseudomonas aeruginosa) of 256 µg/mL.

For `NCCCCN1C(=O)N(CCCCN)C(=O)C(Cc2ccc3ccccc3n2)(Cc2ccc3ccccc3n2)C1=O.O=C(O)C(F)(F)F.O=C(O)C(F)(F)F`, the MIC (Bacillus subtilis) was 64 µg/mL, the MIC (Escherichia coli) was > 256 µg/mL and the EC50 at 1 h [1] was > 390 µg/mL. For the same molecule, the MIC (Staphylococcus aureus) was 256 µg/mL and the MIC (Pseudomonas aeruginosa) was > 256 µg/mL.

Molecule `N=C(N)N[C@H]1C[C@H](N2C(=O)N([C@H]3C[C@H](NC(=N)N)C3)C(=O)C(Cc3cc(Br)cc(Br)c3)(Cc3cc(Br)cc(Br)c3)C2=O)C1.O=C(O)C(F)(F)F.O=C(O)C(F)(F)F` has an MIC (Bacillus subtilis) of 4 µg/mL, an MIC (Escherichia coli) of 4 µg/mL and an EC50 at 1 h [1] of 62 µg/mL. The MIC (Staphylococcus aureus) was 2 µg/mL and the MIC (Pseudomonas aeruginosa) was 8 µg/mL.

In the case of `N=C(N)NCCCN1C(=O)N(CCCNC(=N)N)C(=O)C(Cc2ccc(C(F)(F)F)cc2)(Cc2cc(Br)cc(Br)c2)C1=O.O=C(O)C(F)(F)F.O=C(O)C(F)(F)F` (configuration not stated), the MIC (Bacillus subtilis) is reported as 4 µg/mL, the MIC (Escherichia coli) is reported as 16 µg/mL and the EC50 at 1 h [1] is reported as > 480 µg/mL. The MIC (Staphylococcus aureus) was 4 µg/mL and the MIC (Pseudomonas aeruginosa) was 64 µg/mL.

For `N=C(N)NCCCCN1C(=O)N(CCCCNC(=N)N)C(=O)C(Cc2c(Br)cc(Br)cc2Br)(Cc2c(Br)cc(Br)cc2Br)C1=O.O=C(O)C(F)(F)F.O=C(O)C(F)(F)F`, the MIC (Bacillus subtilis) was 1 µg/mL, the MIC (Escherichia coli) was 4 µg/mL and the EC50 at 1 h [1] was 30 µg/mL. For the same molecule, the MIC (Staphylococcus aureus) was 2 µg/mL and the MIC (Pseudomonas aeruginosa) was 4 µg/mL.

For `CN(C)CCCCN1C(=O)N(CCCCN(C)C)C(=O)C(Cc2cc(Br)cc(Br)c2)(Cc2cc(Br)cc(Br)c2)C1=O.O=C(O)C(F)(F)F.O=C(O)C(F)(F)F`, the MIC (Bacillus subtilis) was 4 µg/mL, the MIC (Escherichia coli) was 8 µg/mL and the EC50 at 1 h [1] was 157 µg/mL. The MIC (Staphylococcus aureus) was 8 µg/mL and the MIC (Pseudomonas aeruginosa) was 64 µg/mL.

Work on `NCCCCN1C(=O)N(CCCCN)C(=O)C(Cc2ccc(Br)c3ccccc23)(Cc2ccc(Br)c3ccccc23)C1=O.O=C(O)C(F)(F)F.O=C(O)C(F)(F)F` yielded an MIC (Bacillus subtilis) of 2 µg/mL, an MIC (Escherichia coli) of 4 µg/mL and an EC50 at 1 h [1] of 27 µg/mL. For the same molecule, the MIC (Staphylococcus aureus) was 2 µg/mL and the MIC (Pseudomonas aeruginosa) was 4 µg/mL.

Molecule `N[C@H]1C[C@@H](N2C(=O)N([C@H]3C[C@@H](N)C3)C(=O)C(Cc3cc(Br)cc(Br)c3)(Cc3cc(Br)cc(Br)c3)C2=O)C1.O=C(O)C(F)(F)F.O=C(O)C(F)(F)F` has an MIC (Bacillus subtilis) of 4 µg/mL, an MIC (Escherichia coli) of 4 µg/mL and an EC50 at 1 h [1] of 50 µg/mL. For the same molecule, the MIC (Staphylococcus aureus) was 8 µg/mL and the MIC (Pseudomonas aeruginosa) was 8 µg/mL.

For `N=C(N)NCCCCN1C(=O)N(CCCCNC(=N)N)C(=O)C(Cc2ccc3cc(Br)ccc3n2)(Cc2ccc3cc(Br)ccc3n2)C1=O.O=C(O)C(F)(F)F.O=C(O)C(F)(F)F`, the MIC (Bacillus subtilis) was 4 µg/mL, the MIC (Escherichia coli) was 16 µg/mL and the EC50 at 1 h [1] was 461 µg/mL. The MIC (Staphylococcus aureus) was 2 µg/mL and the MIC (Pseudomonas aeruginosa) was 128 µg/mL.

With `NCCCN1C(=O)N(CCCN)C(=O)C(Cc2ccc(Br)c3ccccc23)(Cc2ccc(Br)c3ccccc23)C1=O.O=C(O)C(F)(F)F.O=C(O)C(F)(F)F` the MIC (Bacillus subtilis) was 2 µg/mL, the MIC (Escherichia coli) was 4 µg/mL and the EC50 at 1 h [1] was 23 µg/mL. It also gave an MIC (Staphylococcus aureus) of 2 µg/mL and an MIC (Pseudomonas aeruginosa) of 4 µg/mL.

In the case of `NCCCN1C(=O)N(CCCN)C(=O)C(Cc2ccc(C(F)(F)F)cc2)(Cc2cc(Br)cc(Br)c2)C1=O.O=C(O)C(F)(F)F.O=C(O)C(F)(F)F`, the MIC (Bacillus subtilis) is reported as 8 µg/mL, the MIC (Escherichia coli) is reported as 16 µg/mL and the EC50 at 1 h [1] is reported as > 438 µg/mL. The MIC (Staphylococcus aureus) was 32 µg/mL and the MIC (Pseudomonas aeruginosa) was 32 µg/mL.

For `CCCCCCC1(CCCCCC)C(=O)N(CCCCN)C(=O)N(CCCCN)C1=O.O=C(O)C(F)(F)F.O=C(O)C(F)(F)F`, the MIC (Bacillus subtilis) was 8 µg/mL, the MIC (Escherichia coli) was 32 µg/mL and the EC50 at 1 h [1] was > 333 µg/mL. It also gave an MIC (Staphylococcus aureus) of 16 µg/mL and an MIC (Pseudomonas aeruginosa) of 64 µg/mL.

Work on `N=C(N)NCCCN1C(=O)N(CCCNC(=N)N)C(=O)C(Cc2ccc(Br)c3ccccc23)(Cc2ccc(Br)c3ccccc23)C1=O.O=C(O)C(F)(F)F.O=C(O)C(F)(F)F` yielded an MIC (Bacillus subtilis) of 2 µg/mL, an MIC (Escherichia coli) of 4 µg/mL and an EC50 at 1 h [1] of 61 µg/mL. It also gave an MIC (Staphylococcus aureus) of 2 µg/mL and an MIC (Pseudomonas aeruginosa) of 8 µg/mL.

Work on `NCCCCN1C(=O)N(CCCCN)C(=O)C(Cc2cc(Br)c(Br)cc2Br)(Cc2cc(Br)c(Br)cc2Br)C1=O.O=C(O)C(F)(F)F.O=C(O)C(F)(F)F` yielded an MIC (Bacillus subtilis) of 4 µg/mL, an MIC (Escherichia coli) of 8 µg/mL and an EC50 at 1 h [1] of 27 µg/mL. It also gave an MIC (Staphylococcus aureus) of 4 µg/mL and an MIC (Pseudomonas aeruginosa) of 8 µg/mL.

In the case of `N=C(N)NCCCCN1C(=O)N(CCCCNC(=N)N)C(=O)C(Cc2ccc3ccccc3n2)(Cc2ccc3ccccc3n2)C1=O.O=C(O)C(F)(F)F.O=C(O)C(F)(F)F`, the MIC (Bacillus subtilis) is reported as 16 µg/mL, the MIC (Escherichia coli) is reported as 128 µg/mL and the EC50 at 1 h [1] is reported as > 432 µg/mL. For the same molecule, the MIC (Staphylococcus aureus) was 8 µg/mL and the MIC (Pseudomonas aeruginosa) was > 256 µg/mL.

Work on `NCCN1C(=O)N(CCN)C(=O)C(Cc2cc(Br)cc(Br)c2)(Cc2cc(Br)cc(Br)c2)C1=O.O=C(O)C(F)(F)F.O=C(O)C(F)(F)F` yielded an MIC (Bacillus subtilis) of 4 µg/mL, an MIC (Escherichia coli) of 4 µg/mL and an EC50 at 1 h [1] of 39 µg/mL. For the same molecule, the MIC (Staphylococcus aureus) was 4 µg/mL and the MIC (Pseudomonas aeruginosa) was 8 µg/mL.
